Data set [1] relates to constipation-predominant irritable bowel syndrome patients. The conditions noted are these: cited from earlier work.
Data set [2] concerns loperamide-induced mouse model of constipation. The data set can be described thus: Loperamide-induced constipation model in wild-type mice. It is filed as in vivo. The conditions noted are these: for Normalization of stool output as percent of the maximal CFTRact-J027 response: 0.5 mg/kg oral; for Stool weight, pellet number and water content (3 hours): 10 mg/kg intraperitoneal, loperamide-treated wild-type mice. In outline: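 Female CD1 mice (8–10 wk) given loperamide 0.3 mg/kg IP. Test compound (0.1–10 mg/kg) or vehicle given IP at the same time, or orally 1 h before. Mice then housed singly in metabolic cages and stool collected for 3 h: total weight, pellet number, and water content after drying at 80°C for 24 h. Mean ± SEM; 6 mice per group, dose-response 4–6 per group.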

For data set [3], the system named is chronic constipation patients. Particulars: placebo 0.9; cited from earlier work.
The target in a further data set is human wild-type CFTR (Homo sapiens, UniProt P13569). Nature of the data set: Short-circuit current in FRT cells expressing wild-type human CFTR. It counts as cell-based. In outline: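 FRT cells stably expressing wild-type human CFTR grown on porous filters. Basolateral membrane permeabilized with 250 μg/mL amphotericin B. Apical side given a Cl⁻ gradient (65 mmol/L NaCl replaced by Na gluconate, 2 mmol/L CaCl2) against HEPES-buffered basolateral saline, pH 7.3, 37°C. Forskolin, test compound, then CFTRinh-172 (10 μmol/L) added. Concentration dependence: mean ± SEM, n = 3 cultures.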

In data set [4] the test system is isolated mouse ileum and colon strips. Nature of the data set: Ex vivo contractility of isolated intestinal strips. The conditions noted are these: added alone or in the presence of 10 μmol/L loperamide.
Data set [5] can be described thus: Pharmacokinetics in mice after bolus IP or oral administration. It is filed as in vivo, mouse. An outline of the steps: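 Female CD1 mice dosed once with 10 mg/kg test compound in saline containing 5% DMSO and 10% Kolliphor HS 15, IP or orally. Blood taken by orbital puncture at 15, 30, 60, 150, 240 and 360 min, and plasma separated by centrifugation. Levels measured by LC-MS against calibration standards spiked into untreated mouse plasma. Mean ± SEM, 3 mice per group.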

In data set [6] the test system is closed midjejunal loops in cystic fibrosis mice. Nature of the data set: Intestinal fluid secretion in closed midjejunal loops, cystic fibrosis mice. It is filed as in vivo, mouse. Particulars: 100 μg per loop, 90 minutes. In outline:
(§1)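 Mice fasted 24 h with 5% dextrose water only, then anaesthetised with isoflurane and kept at 36–38°C. Closed midjejunal loops (2–3 cm) tied off by sutures and injected with 100 μL vehicle or 100 μg test compound in vehicle. Incision closed and mice recovered. Loops removed at 90 min; loop weight/length taken as fluid secretion. 4 loops per group.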

Data set [7] in a line: 7-day oral toxicity study in mice. It counts as in vivo, mouse. An outline of the steps:
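Mice received 10 mg/kg test compound or vehicle orally once daily for 7 days. One hour after the last dose, loperamide 0.3 mg/kg IP was given and stool was collected for 3 h. At 4 h after the last dose: complete blood count, serum chemistry, body weight and lung wet/dry weight ratio. Mean ± SEM, 5 mice per group.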

The subject of a further data set is FRT cells. Nature of the data set: In vitro cytotoxicity by Alamar Blue assay. It counts as cell-based, rat. In outline:
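FRT cells exposed to 25 μmol/L test compound for 8 and 24 h, with viability read by Alamar Blue. Mean ± SEM, n = 3 cultures.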
For orientation: Resazurin is reduced to fluorescent resorufin, in cell work by metabolically active cells.

A short description of a further data set: Solubility limit. It is filed as physicochemical.
Data set [8] relates to cystic fibrosis mice (ΔF508 homozygous). It is filed as in vivo, mouse. Particulars: loperamide model; cystic fibrosis mice lacking functional CFTR. An outline of the steps:
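ΔF508-homozygous cystic fibrosis mice run in the same loperamide protocol as wild-type mice (0.3 mg/kg IP, test compound or vehicle). Stool collected for 3 h in metabolic cages; weight, pellet number, and water content measured after drying at 80°C for 24 h. 3–6 mice per group.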

For a further data set, the system named is cAMP. Nature of the data set: GloSensor luminescence cAMP assay in FRT null cells. It counts as cell-based, rat. The conditions noted are these: 5 μmol/L, 10 minutes. An outline of the steps:
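FRT null cells stably transfected with a GloSensor cAMP plasmid, grown to confluence and washed 3× in PBS. Incubated 10 min with 5 μmol/L test compound, without or with forskolin (100 nmol/L). cAMP read by luminescence. Positive controls: forskolin 100 nmol/L and 20 μmol/L, forskolin plus IBMX 100 μmol/L. Mean ± SEM, n = 4–8.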
A general note: Changes in cAMP serve as a functional read-out for many G protein-coupled receptors.

Data set [9] deals with closed midjejunal loops in wild-type mice. The data set can be described thus: Intestinal fluid secretion in closed midjejunal loops, wild-type mice. It counts as in vivo, mouse. The conditions noted are these: 100 μg per loop, 90 minutes. In outline:
as §1

In the next data set the test system is cystic fibrosis mice. The data set can be described thus: Whole-gut transit time in cystic fibrosis mice. It is filed as in vivo, mouse. Particulars: 10 mg/kg IP. In outline:
(§2)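 Marker (200 μL; 5% Evans Blue, 5% gum Arabic) given by oral gavage at zero time. At the same time, loperamide (0.3 mg/kg) and test compound (10 mg/kg) or vehicle given IP, to wild-type or cystic fibrosis mice. Whole-gut transit time taken as the time the marker appears in stool.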

Data set [10] in a line: In vitro metabolic stability in mouse liver microsomes. It is filed as in vitro ADME. An outline of the steps:
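Test compound (5 μmol/L) incubated at 37°C for set times with mouse liver microsomes (1 mg protein/mL) in 100 mmol/L potassium phosphate with 1 mmol/L NADPH. Reaction chilled on ice and extracted with ice-cold ethyl acetate, then centrifuged. Supernatant dried, residue taken up in acetonitrile:water 3:1, and parent measured by LC-MS.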
Background: Liver microsomes are a subcellular fraction often used to study metabolism.

The target of another data set is ΔF508-CFTR (Homo sapiens, UniProt P13569, DEL508-508). The data set can be described thus: Short-circuit current in FRT cells expressing ΔF508-CFTR. The conditions noted are these: FRT cells expressing ΔF508-CFTR after overnight incubation with corrector VX-809. It counts as cell-based. In outline:
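Short-circuit current in FRT cells expressing ΔF508-CFTR, pre-corrected with 3 μmol/L VX-809 at 37°C for 24 h. Responses recorded to added forskolin, test compound and VX-770, with CFTRinh-172 (10 μmol/L) where indicated. Traces representative of 3 experiments.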

A further data set has as its system loperamide-treated mice. Nature of the data set: Efficacy in loperamide model after 7-day chronic oral administration. It is filed as in vivo, mouse. Particulars: 10 mg/kg orally for 7 days, loperamide 1 hour after final dose.
Data set [11] relates to loperamide-treated wild-type mice. Nature of the data set: Whole-gut transit time in loperamide-treated wild-type mice. It counts as in vivo, mouse. The conditions noted are these: 10 mg/kg IP with loperamide at zero time. In outline: as §2
In data set [12] the test system is closed midjejunal loops of cystic fibrosis mice. Nature of the data set: Intestinal fluid absorption in closed midjejunal loops, cystic fibrosis mice. Particulars: 100 μg per loop, 30 minutes. It counts as in vivo, mouse.
The mark [13] stands for this setting: 10 mg/kg orally once a day for 7 days.
Setting [14] is: 10 mg/kg orally once per day for 7 days, mean ± SEM, 5 mice.

Data on four compounds can be found in publication PMC4844355 (Cellular and Molecular Gastroenterology and Hepatology, 2016).

As a reminder, the half-life is the time needed for the level to fall by half in the phase considered. A lower half-life goes with fast loss. One may read the solubility as the dissolved amount per volume that the medium holds. Low readings indicate little dissolved substance, high ones much dissolved substance.

Converted amounts (≈) assume the structure as drawn. “Also recorded” adds a separate entry of the source.

Turning to `CCCCC(F)(F)[C@@]1(O)CC[C@H]2[C@@H](CC(=O)[C@@H]2CCCCCCC(=O)O)O1` [lubiprostone, reference compound], the Overall response rate result in [1] is recorded as “approximately 13%”. For the same compound, the “Normalization of stool output as percent of the maximal CFTRact-J027 response” value in [2] (loperamide-treated mice) came out at 50%.

For linaclotide [reference compound], the “Normalization of stool output as percent of the maximal CFTRact-J027 response” value in data set [2] (loperamide-treated mice) is 35%. In addition, the CSBM per week in data set [3] is given as approximately 2.5.

Turning to `Cn1c(=O)c(-c2cc([N+](=O)[O-])ccc2N)nc2ccccc21` [inactive chemical analog of CFTRact-J027, 3-(2-amino-5-nitrophenyl)-1-(methyl)-2(1H)-quinoxalinone], the “Stool weight, pellet number and water content (3 hours)” value in data set [2] is listed as “not effective”.

Consider `Nc1ccc([N+](=O)[O-])cc1-c1nc2ccccc2n(Cc2ccccc2)c1=O` [CFTRact-J027, 3-(2-amino-5-nitrophenyl)-1-benzylquinoxalin-2(1H)-one], for which the “CFTR activation at 3 μmol/L” value at human wild-type CFTR (FRT cells expressing wild-type CFTR, 3 μmol/L) was “nearly full activation”. For the same compound, the “CFTR activation (short-circuit current)” value at human wild-type CFTR (FRT cells, wild-type CFTR, forskolin produced minimal further increase) is “fully activated CFTR”. In addition, the “CFTR activation in the absence of forskolin” value on human wild-type CFTR (FRT cells, wild-type CFTR, no forskolin, data not shown) is listed as “Little CFTR activation”. For the same compound, the Intestinal contraction result in data set [4] is on record as “no effect”. In addition, the half-life in [5] (female, CD1, mouse, serum, ip, 10 mg/kg) was approximately 16 min. The same compound returned a concentration at 30 minutes in data set [5] (female, CD1, mouse, serum, po, 10 mg/kg) of 180 nM. In addition, the “Serum concentration at 150 minutes after IP administration” value in data set [5] (mice, 10 mg/kg IP, 150 minutes) is on record as “undetectable”. In data set [5] (mice, 10 mg/kg oral), the “Blood levels after oral administration” value is “less than 200 nmol/L”. The “Serum concentration at other time points after oral administration” value in [5] (mice, 10 mg/kg oral, time points other than 30 minutes) is listed as “undetectable”. Also, the Oral bioavailability result in [5] (mice, 10 mg/kg oral, 10 mg/kg) is “minimal bioavailability; also recorded: very low bioavailability”. In data set [6], the “Loop fluid secretion in cystic fibrosis mice” value is given as “without effect”. Further, the “Stool weight, pellet number and water content (3 hours)” value in data set [2] is listed as “normalized each of the stool parameters”. Moreover, the “Stool output and water content, oral administration” value in [2] (10 mg/kg oral 1 hour before loperamide, loperamide-treated mice) was “effective in normalizing stool output and water content”. In addition, the “Stool output and water content in control mice, oral administration” value in [2] (10 mg/kg oral, control mice) was “no effect”. Moreover, in data set [2] (intraperitoneal, control (non-loperamide-treated) mice), the “Stool output or water content in control mice” value is listed as “did not affect stool output or water content”. Also, the “50% effective dose, IP administration” value in data set [2] (loperamide model, intraperitoneal) is 2 mg/kg. Also, in [7] (setting [13]), the Body weight entry is listed as “did not change body weight”; the “Lung water content (lung wet/dry weight ratio)” value is listed as “normal lung water content”; the “Major serum chemistry and blood parameters” value was “did not affect the major serum chemistry and blood parameters”. Besides, in data set [7] (setting [14]), the ALP level is listed as 53 ± 2.5 U/L, the ALT level stood at 44 ± 6 U/L, the AST level is reported as 105 ± 11 U/L and the Albumin level stood at 2.9 ± 0.03 g/dL. In data set [7] (setting [14]), the BUN level was 18.4 ± 1.2 mg/dL, the Bicarbonate level amounted to 16 ± 1.7 mmol/L, the CK level was 312 ± 62 U/L and the Calcium level is recorded as 8.5 ± 0.04 mg/dL. In data set [7] (setting [14]), this compound showed a Chloride level of 115 ± 1 mmol/L, a Cholesterol level of 121 ± 6 mg/dL, a Creatinine level of 0.2 ± 0 mg/dL and a Globulin level of 2.2 ± 0.1 g/dL. For the same compound, in [7] (setting [14]), the Glucose level was found to be 164 ± 6 mg/dL, the Hemoglobin level is reported as 12.8 ± 0.3 g/dL, the Leukocyte level is 1.9 ± 0.5 10^3/μL and the Phosphorus level turned out to be 6.8 ± 0.3 mg/dL. In [7] (setting [14]), the Potassium level was 4.4 ± 0.1 mmol/L, the Sodium level amounted to 151 ± 0.7 mmol/L, the Thrombocyte level was 900 ± 48 10^3/μL and the Total bilirubin level is reported as 0.1 ± 0 mg/dL. The same compound showed a Total protein level in [7] (setting [14]) of 5.2 ± 0.1 g/dL. Further, in the data set on FRT cells (25 μmol/L versus EC50), the “Non-cytotoxic concentration relative to EC50 for CFTR activation” value is reported as “more than 100 fold”. In addition, the “Cytotoxicity (Alamar Blue)” value with FRT cells (25 μmol/L, FRT cells, 8 and 24 hours) is recorded as “did not show cytotoxicity”. Moreover, the solubility in the data set “Solubility limit” is approximately 25 µM (≈ 9.31 µg/mL). Further, the “Stool output and water content in cystic fibrosis mice” value in [8] is given as “without effect”. Besides, the “Cellular cAMP, compound added alone” value in the data set with cAMP was “does not increase cellular cAMP”. For the same compound, the “Cellular cAMP, compound added together with forskolin” value in the data set with cAMP (with forskolin) is on record as “does not increase cAMP further”. Besides, in data set [9], the “Increase in loop weight/length ratio (fluid secretion)” value turned out to be 140%. Also, the “Whole-gut transit time in cystic fibrosis mice” value in the data set on cystic fibrosis mice is “no effect”. Also, the “Original compound remaining at 60 minutes” value in [10] (mouse liver microsomes, 60 minutes) is reported as 7%. Moreover, the half-life at 5 μmol/L in data set [10] (mouse, liver microsomes) is approximately 21 min. Further, the “Potentiation of ΔF508-CFTR” value at ΔF508-CFTR is listed as “only a weak potentiator; also recorded: substantially less potent than ivacaftor”. In the data set with loperamide-treated mice, the “Stool output and water content after chronic administration” value is “remained effective in normalizing stool output and water content”. In addition, the Whole-gut transit time entry in [11] is on record as “normalized”. Further, the Intestinal fluid absorption result in data set [12] is reported as “did not affect intestinal fluid absorption”.
